According to ChEMBL document CHEMBL4017537, “Discovery of a Potent and Specific M. tuberculosis Leucyl-tRNA Synthetase Inhibitor: (S)-3-(Aminomethyl)-4-chloro-7-(2-hydroxyethoxy)benzo[c][1,2]oxaborol-1(3H)-ol (GSK656)” (J Med Chem, 2017):
Values after ≈ are worked out from the molar mass of the structure shown.

Assays:
Leucine--tRNA ligase = molecular target: T1, Leucine--tRNA ligase (Mycobacterium tuberculosis (strain ATCC 25618 / H37Rv), UniProt P9WFV1); experiment: Inhibition of Mycobacterium tuberculosis H37Rv N-terminal 6His-tagged LeuRS expressed in Escherichia coli BL21(DE3) assessed as L-[14C]leucine incorporation in to Escherichia coli tRNA after 20 mins by liquid scintillation counting analysis
T1 sequence (P9WFV1 whole entry): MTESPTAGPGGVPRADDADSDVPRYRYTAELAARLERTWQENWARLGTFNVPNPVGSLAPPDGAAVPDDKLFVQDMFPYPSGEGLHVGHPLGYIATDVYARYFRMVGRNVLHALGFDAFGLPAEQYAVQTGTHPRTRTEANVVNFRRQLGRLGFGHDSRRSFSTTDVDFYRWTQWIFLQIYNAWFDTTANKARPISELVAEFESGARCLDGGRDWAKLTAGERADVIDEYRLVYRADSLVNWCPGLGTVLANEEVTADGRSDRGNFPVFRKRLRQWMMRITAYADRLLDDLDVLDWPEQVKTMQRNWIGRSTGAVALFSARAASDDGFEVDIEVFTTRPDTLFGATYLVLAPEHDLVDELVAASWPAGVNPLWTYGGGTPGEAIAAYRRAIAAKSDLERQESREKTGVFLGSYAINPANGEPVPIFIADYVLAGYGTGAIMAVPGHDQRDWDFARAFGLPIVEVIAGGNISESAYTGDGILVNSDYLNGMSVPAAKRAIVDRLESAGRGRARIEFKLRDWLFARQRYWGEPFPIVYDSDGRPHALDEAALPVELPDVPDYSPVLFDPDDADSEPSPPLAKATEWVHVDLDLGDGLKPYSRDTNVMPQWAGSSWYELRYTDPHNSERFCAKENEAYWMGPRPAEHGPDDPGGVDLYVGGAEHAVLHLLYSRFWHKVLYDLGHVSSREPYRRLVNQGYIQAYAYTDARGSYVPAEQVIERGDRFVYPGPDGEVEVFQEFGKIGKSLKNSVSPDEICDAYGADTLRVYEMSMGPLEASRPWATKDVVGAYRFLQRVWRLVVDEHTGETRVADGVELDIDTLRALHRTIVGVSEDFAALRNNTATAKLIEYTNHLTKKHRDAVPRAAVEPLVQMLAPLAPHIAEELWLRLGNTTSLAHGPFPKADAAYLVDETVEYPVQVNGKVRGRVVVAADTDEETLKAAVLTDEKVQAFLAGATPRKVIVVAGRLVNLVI
Outline: (§1)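 N-terminal His6-tagged LeuRS expressed in E. coli BL21(DE3), codon-optimized. 50 mM HEPES-KOH pH 8.0, 30 mM MgCl2, 30 mM KCl, 13 μM L-[14C]leucine, 15 μM tRNA (E. coli total; brewer's yeast for human cytoplasmic enzyme), 0.02% BSA, 1 mM DTT, 30 °C. Inhibitor preincubated 20 min, started with 4 mM ATP, TCA-quenched after 7 min, filtered, scintillation counted; four-parameter logistic IC50.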

[1] = system: Mycobacterium tuberculosis; experiment: Antimicrobial activity against Mycobacterium tuberculosis H37Rv; format: functional
HepG2 = experiment: Cytotoxicity against human HepG2 cells assessed as reduction in cell viability after 48 hrs by CellTiter-Glo assay; format: cell-based; conditions: HepG2, 48 h
Outline: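 HepG2 cells seeded at 10 000/well in EMEM with 5% FCS and 2 mM glutamine. After 24 h, ten 1:2 serial compound dilutions (0.5% DMSO final) added in duplicate for 48 h. Read-out by CellTiter-Glo luminescence per table footnote; the method text also describes resazurin fluorescence (ex 515/em 590 nm). Sigmoidal variable-slope fit.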

[2] = molecular target: T2, Leucine--tRNA ligase, cytoplasmic (Homo sapiens, UniProt Q9P2J5); experiment: Inhibition of cytoplasmic LeuRS in human HepG2 cells assessed as reduction in protein synthesis preincubated for 48 hrs followed by L-[14C]leucine addition measured after 3 hrs by liquid scintillation counting analysis; format: cell-based
T2 sequence (Q9P2J5 whole entry): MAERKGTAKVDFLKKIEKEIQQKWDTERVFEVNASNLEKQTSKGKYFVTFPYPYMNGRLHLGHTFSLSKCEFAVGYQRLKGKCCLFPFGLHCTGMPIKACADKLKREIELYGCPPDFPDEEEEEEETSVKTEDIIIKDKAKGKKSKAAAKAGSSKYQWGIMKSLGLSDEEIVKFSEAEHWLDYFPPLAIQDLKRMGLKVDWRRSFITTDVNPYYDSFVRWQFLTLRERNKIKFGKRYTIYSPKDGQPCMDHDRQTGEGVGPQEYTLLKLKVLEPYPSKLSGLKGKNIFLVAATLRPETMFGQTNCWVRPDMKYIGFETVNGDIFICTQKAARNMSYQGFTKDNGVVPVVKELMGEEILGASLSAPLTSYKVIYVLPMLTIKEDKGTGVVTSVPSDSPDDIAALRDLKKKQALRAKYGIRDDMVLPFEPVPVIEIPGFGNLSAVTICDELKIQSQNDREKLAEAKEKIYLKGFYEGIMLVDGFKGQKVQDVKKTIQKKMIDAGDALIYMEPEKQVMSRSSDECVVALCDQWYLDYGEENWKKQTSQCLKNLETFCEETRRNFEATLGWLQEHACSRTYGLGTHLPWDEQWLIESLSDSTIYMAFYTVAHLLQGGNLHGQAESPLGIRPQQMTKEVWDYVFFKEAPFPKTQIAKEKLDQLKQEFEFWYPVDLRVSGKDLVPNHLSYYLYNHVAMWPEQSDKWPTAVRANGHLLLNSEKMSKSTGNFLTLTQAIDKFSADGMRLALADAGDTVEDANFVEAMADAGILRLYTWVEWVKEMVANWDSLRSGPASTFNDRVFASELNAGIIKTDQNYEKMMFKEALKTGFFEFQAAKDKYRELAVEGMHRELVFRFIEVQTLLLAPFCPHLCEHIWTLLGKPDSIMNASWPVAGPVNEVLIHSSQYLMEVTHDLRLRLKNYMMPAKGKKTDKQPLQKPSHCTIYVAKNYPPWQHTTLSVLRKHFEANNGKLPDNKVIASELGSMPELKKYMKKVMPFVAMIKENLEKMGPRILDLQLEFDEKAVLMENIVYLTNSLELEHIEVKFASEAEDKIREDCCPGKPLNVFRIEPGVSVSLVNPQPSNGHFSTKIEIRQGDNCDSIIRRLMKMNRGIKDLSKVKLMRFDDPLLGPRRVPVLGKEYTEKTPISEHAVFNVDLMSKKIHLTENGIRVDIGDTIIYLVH
Outline: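 HepG2 cells in DMEM/10% FCS, 3000 cells/well, exposed to compound dilutions (0.5% DMSO final) for 48 h at 37 °C. Medium then replaced with fresh medium containing 0.5 μCi L-[14C]leucine and the same compound levels for 3 h. Cells trypsinised, precipitated in ice-cold 20% TCA, filtered, washed, scintillation counted; curve-fit EC50; mean of at least duplicates.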

[3] = molecular target: T2, Leucine--tRNA ligase, cytoplasmic; experiment: Inhibition of human N-terminal 6His-tagged cytoplasmic LeuRS expressed in Escherichia coli BL21(DE3) assessed as […] after 20 mins by liquid scintillation counting analysis
[4] = molecular target: T3, Leucine--tRNA ligase, mitochondrial (Homo sapiens, UniProt Q15031); experiment: Inhibition of human N-terminal 6His-tagged mitochondrial LeuRS expressed in Escherichia coli BL21(DE3) assessed as L-[14C]leucine incorporation in to Escherichia coli tRNA after 20 mins by liquid scintillation counting analysis; outline: as §1
T3 sequence (Q15031 whole entry): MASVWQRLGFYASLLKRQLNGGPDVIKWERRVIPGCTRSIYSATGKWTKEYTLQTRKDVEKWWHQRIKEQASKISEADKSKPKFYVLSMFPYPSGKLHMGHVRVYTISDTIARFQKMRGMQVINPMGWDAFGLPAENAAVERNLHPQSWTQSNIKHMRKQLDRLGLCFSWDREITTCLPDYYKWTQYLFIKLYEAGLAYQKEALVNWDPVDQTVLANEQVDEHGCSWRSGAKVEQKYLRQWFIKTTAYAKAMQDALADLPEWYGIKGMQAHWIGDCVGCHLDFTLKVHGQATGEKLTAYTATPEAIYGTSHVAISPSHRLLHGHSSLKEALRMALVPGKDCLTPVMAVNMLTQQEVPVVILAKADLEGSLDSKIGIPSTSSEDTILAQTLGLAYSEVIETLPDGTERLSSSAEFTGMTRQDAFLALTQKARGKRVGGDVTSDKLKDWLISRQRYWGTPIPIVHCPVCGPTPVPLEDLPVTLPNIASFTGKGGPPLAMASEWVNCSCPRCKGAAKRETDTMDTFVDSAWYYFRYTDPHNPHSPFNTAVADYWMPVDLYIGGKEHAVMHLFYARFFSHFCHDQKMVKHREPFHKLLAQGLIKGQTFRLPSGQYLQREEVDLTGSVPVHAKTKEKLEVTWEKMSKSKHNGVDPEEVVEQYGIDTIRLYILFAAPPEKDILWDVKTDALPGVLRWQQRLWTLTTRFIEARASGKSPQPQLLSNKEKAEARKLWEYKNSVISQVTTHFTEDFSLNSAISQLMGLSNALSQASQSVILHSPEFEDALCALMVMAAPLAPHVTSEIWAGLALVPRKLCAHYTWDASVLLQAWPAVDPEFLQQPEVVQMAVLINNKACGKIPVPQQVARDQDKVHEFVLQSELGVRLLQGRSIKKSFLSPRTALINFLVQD

cytoplasmic LeuRS = experiment: Selectivity index, ratio of EC50 for inhibition of cytoplasmic LeuRS in HepG2 cells assessed as reduction in protein synthesis to MIC for Mycobacterium tuberculosis H37Rv; format: toxicity, cell-based; conditions: human, read-out: Selectivity Index
Outline: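 Ratio of HepG2 protein-synthesis EC50 to MIC against M. tuberculosis H37Rv.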

Compound | IC50 (Leucine--tRNA ligase) [nM] | MIC [1] [µM] | further results
NCC1OB(O)c2c(OCCc3ccccc3)ccc(Br)c21 (racemic) | 470 | > 5 | –
NCC1OB(O)c2cc(OCCCO)cc(Br)c21 (racemic) | 370 | > 5 | –
COc1ccc(Cl)c2c1B(O)O[C@@H]2CN | 150 | 0.1 (≈ 0.0227 µg/mL) | EC50 (HepG2): 327000 nM; EC50 [2]: 105000 nM; IC50 [3]: 260000 nM; IC50 [4]: > 300000 nM; selectivity ratio (cytoplasmic LeuRS): 1050
CCCCOc1ccc(Br)c2c1B(O)O[C@@H]2CN | 200 | 0.45 (≈ 0.141 µg/mL) | –
CCOc1cc(Br)c2c(c1)B(O)OC2CN (racemic) | 260 | 3.75 (≈ 1.07 µg/mL) | –
NCC1OB(O)c2c(OCCO)ccc(Br)c21 (racemic) | 150 | 0.16 (≈ 0.0483 µg/mL) | –
CCCOc1ccc(Br)c2c1B(O)O[C@@H]2CN | 240 | 0.38 (≈ 0.114 µg/mL) | –
NCC1OB(O)c2c(Oc3ccccc3)ccc(Cl)c21 (racemic) | 340 | 5 (≈ 1.45 µg/mL) | –
NC[C@@H]1OB(O)c2c(OCCO)ccc(Br)c21 | 14200 | 10 (≈ 3.02 µg/mL) | –
NC[C@H]1OB(O)c2c(OCCCO)ccc(Cl)c21 | 470 | 0.14 (≈ 0.038 µg/mL) | –
NC[C@@H]1OB(O)c2c3c(cc(Cl)c21)OCCO3 | 12600 | 80 (≈ 20.4 µg/mL) | –
CCOc1cccc2c1B(O)O[C@@H]2CN | – | 0.6 (≈ 0.124 µg/mL) | –
NC[C@H]1OB(O)c2c3c(cc(Br)c21)OCCO3 | 120 | 0.03 (≈ 0.009 µg/mL) | EC50 (HepG2): 43200 nM; EC50 [2]: 39500 nM; IC50 [3]: 118000 nM; selectivity ratio (cytoplasmic LeuRS): 1320
NCC1OB(O)c2c3c(cc(Br)c21)OCCO3 (racemic) | 92 | 0.5 (≈ 0.15 µg/mL) | –
NCC1OB(O)c2c(Oc3ccc(Br)cc3)ccc(Br)c21 (racemic) | 690 | > 5 | –
CCOc1ccc(F)c2c1B(O)O[C@@H]2CN | – | 0.2 (≈ 0.045 µg/mL) | –
NCC1OB(O)c2c(OCCc3ccccc3)ccc(Cl)c21 (racemic) | 720 | 5 (≈ 1.59 µg/mL) | –
NC[C@@H]1OB(O)c2c3c(cc(Br)c21)OCCO3 | 4200 | 40 (≈ 12 µg/mL) | –
CCOc1cc(Cl)c2c(c1)B(O)OC2CN (racemic) | 630 | > 5 | –
CCCOc1ccc(Cl)c2c1B(O)O[C@@H]2CN | 310 | 0.16 (≈ 0.0409 µg/mL) | –
